Measured values taken from publication PMC12215967 (Scientific Reports, 2025).
Entries after “also recorded” stand apart in the source; their conditions may differ.

Columns and labels:
[1] = system: APN/CD13; test: immunohistochemistry of APN/CD13 expression in HT-1080 transplanted tumors; type: in vivo, human fibrosarcoma in BALB/c nude mice; details: ubenimex 0.5 mg/kg/day i.p., one week / 7 days
In short: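 HT-1080 cells, grown in DMEM with 10% FBS at 37 °C and 5% CO2, were inoculated at 5 × 10^6 cells into the right axilla of 8-week BALB/c nude mice. Tumors reached about 1 cm. Test compound was given at 0.5 mg/kg/day i.p. for 7 days. After the day-8 MRI, tumors were harvested, formaldehyde-fixed for 48 h, paraffin-embedded, cut at 5 μm and immunostained for APN/CD13.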

[2] = system: HT-29 transplanted tumors; test: tumor size on transverse MRI, HT-29; type: in vivo, human colorectal adenocarcinoma in BALB/c nude mice
[3] = system: HT-1080 transplanted tumors; test: tumor size on transverse MRI, HT-1080; type: in vivo, human fibrosarcoma in BALB/c nude mice
In short: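 8-week BALB/c nude mice (~25 g, SPF) bore right-axillary HT-1080 xenografts from 5 × 10^6 cells. At ~1 cm, mice got Gd-labeled probe (200 µg i.p.) and 3.0T T1WI MRI with a small-animal coil (TR 200 ms, TE 2.46 ms, 3 mm slices). Test compound was then given at 0.5 mg/kg/day i.p. for 7 days, with repeat MRI on day 8. Groups were compared by one-way ANOVA.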

[4] = system: HT-1080 transplanted tumors (CD13 positive expression); test: T1WI MRI of HT-1080 tumor-bearing mice, T/NT ratio; type: in vivo, human fibrosarcoma in BALB/c nude mice
[5] = biological target: CD13 receptor (Homo sapiens, UniProt P15144); test: competitive cell binding assay; details: HT-1080 cells, 0.01 to 60.00 µM
[6] = system: HT-29 transplanted tumors (CD13 negative expression); test: T1WI MRI of HT-29 tumor-bearing mice, T/NT ratio; type: in vivo, human colorectal adenocarcinoma in BALB/c nude mice
[7] = proton relaxivity measurement; type: physicochemical; details: 128 MHz, 298 K

Chain of CD13 receptor (P15144 whole entry): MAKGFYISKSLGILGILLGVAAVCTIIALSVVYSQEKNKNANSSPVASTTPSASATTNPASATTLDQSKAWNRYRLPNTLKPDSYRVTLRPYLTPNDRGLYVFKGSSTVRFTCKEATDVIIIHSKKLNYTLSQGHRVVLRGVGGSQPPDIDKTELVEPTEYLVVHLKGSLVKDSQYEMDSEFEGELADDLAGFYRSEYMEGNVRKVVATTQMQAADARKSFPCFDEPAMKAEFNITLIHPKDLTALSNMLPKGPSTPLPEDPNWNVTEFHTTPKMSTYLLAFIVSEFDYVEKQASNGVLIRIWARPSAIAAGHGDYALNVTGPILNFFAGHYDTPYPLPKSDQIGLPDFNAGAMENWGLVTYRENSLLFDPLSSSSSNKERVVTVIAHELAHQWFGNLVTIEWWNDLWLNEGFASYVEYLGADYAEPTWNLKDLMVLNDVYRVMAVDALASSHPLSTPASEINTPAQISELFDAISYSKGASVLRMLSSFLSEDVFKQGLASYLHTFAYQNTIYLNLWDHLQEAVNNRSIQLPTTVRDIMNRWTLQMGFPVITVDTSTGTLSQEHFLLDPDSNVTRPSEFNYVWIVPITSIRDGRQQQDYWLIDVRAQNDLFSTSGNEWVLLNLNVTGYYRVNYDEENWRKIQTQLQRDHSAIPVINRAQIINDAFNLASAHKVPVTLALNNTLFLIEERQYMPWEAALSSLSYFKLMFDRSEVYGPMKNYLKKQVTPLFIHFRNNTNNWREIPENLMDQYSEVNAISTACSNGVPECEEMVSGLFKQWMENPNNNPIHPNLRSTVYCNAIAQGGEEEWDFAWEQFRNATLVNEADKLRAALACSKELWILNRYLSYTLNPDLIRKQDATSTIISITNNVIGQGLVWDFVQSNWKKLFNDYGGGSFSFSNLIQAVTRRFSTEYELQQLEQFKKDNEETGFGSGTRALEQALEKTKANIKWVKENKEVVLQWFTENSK

Molecule: CC(C)C[C@H](NC(=O)[C@@H](O)[C@H](N)Cc1ccccc1)C(=O)O [ubenimex]
- expression of APN/CD13 in HT-1080 grafts after treatment [1]: decreased significantly; also recorded: markedly reduced
- sum of the long and short diameters of the tumor, after one week ([2]; HT-29, after one week, P = 0.001 vs before): 3.5 ± 0.2 cm
- sum of the long and short diameters of the tumor, before ([2]; HT-29, before, P = 0.001 vs after one week): 2.9 ± 0.1 cm
- change of tumor size (sum of long and short diameters) ([3]; 7 days of ubenimex treatment): not changing significantly
- sum of the long and short diameters of the tumor, before treatment ([3]; HT-1080, n = 5, before ubenimex, P = 0.39 before vs after): 3.1 ± 0.1 cm
- change in T/NT ratio after treatment ([4]; ubenimex 0.5 mg/kg/day i.p., 7 days, MRI on the 8th day): decreased significantly

Molecule: DOTA-G3CNGRC
- inhibition of 99mTc-DOTA-G3CNGRC binding to the CD13 receptor [5]: inhibited by DOTA-G3CNGRC in a dose-dependent manner

Molecule: O=C([O-])CN1CCN(CC(=O)[O-])CCN(CC(=O)O)CCN(CC(=O)[O-])CC1.[Gd+3] [Gd-DOTA]
- tumor signal intensity on T1WI ([6]; HT-29 xenograft, intraperitoneal injection, before treatment): high signal intensity
- time of peak T/NT value post-injection ([6]; HT-29 xenografts, i.p. injection, T/NT value-time curve): 1 h
- proton relaxivity R1 [7]: 4.0 mM^− 1S^− 1
- T/NT of HT-1080 xenografts (treated or untreated) compared with HT-29 xenografts ([4]; Gd-DOTA, 1 h post-injection): no significant difference in T/NT values
- tumor signal intensity on T1WI ([4]; HT-1080 xenograft, intraperitoneal injection, before treatment): high signal intensity
- time of peak T/NT value post-injection ([4]; HT-1080 xenografts, i.p. injection, T/NT value-time curve): 1 h
